Test results from ChEMBL document CHEMBL4014308, “Amphiphilic Tobramycin-Lysine Conjugates Sensitize Multidrug Resistant Gram-Negative Bacteria to Rifampicin and Minocycline” (J Med Chem, 2017).
The source made the active and inactive calls. No cut-off for these calls is given here.

Assays:
Assay type in all cases: functional
[1] = system: Pseudomonas aeruginosa; assay: Potentiation of minocycline-induced antibacterial activity against Pseudomonas aeruginosa PAO750 harboring RND efflux pump/OpmH deletion mutant after 18 hrs by checkerboard assay
Summary of the method: (§1)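 Checkerboard in MHB with a 10 × 7 matrix: antibiotic serially diluted along one axis, adjuvant along the other. Inoculum was a 1:50 dilution of a 0.5 McFarland suspension, incubated 18 h at 37 °C and read on a plate reader. Each FIC is the concentration in a no-growth well divided by the MIC alone; FIC index is their sum, with ≤0.5 taken as synergy.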

[2] = system: Pseudomonas aeruginosa; assay: Potentiation of rifampicin-induced antibacterial activity against multidrug/extremely drug-resistant/colistin-susceptible Pseudomonas aeruginosa isolate P262-101856 assessed as fold reduction in rifampicin MIC at 4 ug/ml after 18 hrs by checkerboard assay relative to control
Summary of the method: (§2)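 Checkerboard in Mueller-Hinton broth, 10 × 7 matrix, with the adjuvant held at 4 µg/mL. Inoculum from a 0.5 McFarland suspension diluted 1:50; 18 h at 37 °C. Antibiotic MIC (lowest concentration with no growth) with adjuvant is compared with the antibiotic MIC alone, giving a fold reduction.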

[3] = system: Pseudomonas aeruginosa; assay: Antibacterial activity against multidrug/extremely drug-resistant/colistin-susceptible Pseudomonas aeruginosa isolate 101885 after 18 hrs by microtiter dilution assay; details: isolate 101885, 18 h
Summary of the method: (§3)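 Broth microdilution following CLSI guidelines. An overnight culture was adjusted to 0.5 McFarland in saline, then diluted 1:50 in Mueller-Hinton broth. This inoculum was added in equal volume to 2-fold serial dilutions of agent in MHB and incubated 18 h at 37 °C. MIC was the lowest concentration with no visible growth.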

[4] = system: Pseudomonas aeruginosa; assay: Synergistic antibacterial activity against Pseudomonas aeruginosa PAO1 after 18 hrs in presence of novobiocin by checkerboard assay; details: PAO1, 18 h
Summary of the method: (§4)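 Checkerboard in MHB: antibiotic diluted along one axis and adjuvant along the other (10 × 7 matrix). Inoculum was a 1:50 dilution in MHB of a 0.5 McFarland saline suspension; incubated 18 h at 37 °C. Each FIC = concentration in the no-growth well divided by the MIC alone; FIC index = sum of both FICs. ≤0.5 synergy, 0.5–4 no interaction, ≥4 antagonism.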

[5] = system: Pseudomonas aeruginosa; assay: Potentiation of minocycline-induced antibacterial activity against multidrug/extremely drug-resistant/colistin-susceptible Pseudomonas aeruginosa isolate P262-101856 infected in Galleria mellonella assessed as host survival at 75 mg/kg after 24 hrs relative to control; details: isolate P262-101856, 24 h
Summary of the method: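 Galleria mellonella larvae (about 250 mg, used within 7 days; 15 per group) were injected with 10 µL of XDR P. aeruginosa P262 at 1.0×10^3 CFU/mL. At 2 h they received a single 10 µL injection: monotherapy at 75 mg/kg, or combinations at 12.5+12.5 to 75+75 mg/kg. PBS vehicle served as control. Survival was scored over 24 h at 37 °C.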

[6] = system: Pseudomonas aeruginosa; assay: Induction of outer membrane permeabilization in Pseudomonas aeruginosa PAO1 at 32 ug/ml after 30 mins by CFDASE staining based fluorescence assay
Summary of the method: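 Log-phase PAO1 washed in PBS, brought to OD600 0.5 and loaded with 100 µM CFDASE for 30 min at 37 °C, then washed. Cells were exposed to agent for 30 min at 37 °C and supernatant fluorescence read at 488/520 nm. Untreated cells were subtracted; 1% Triton X-100 served as positive control.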

[7] = system: Pseudomonas aeruginosa; assay: Antibacterial activity against Pseudomonas aeruginosa ATCC 27853 after 18 hrs by microtiter dilution assay; details: ATCC 27853, 18 h
Summary of the method: (§5)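 Broth microdilution per CLSI. Overnight culture adjusted to 0.5 McFarland in saline, diluted 1:50 in Mueller-Hinton broth, and added to an equal volume of 2-fold serial compound dilutions in MHB. Incubated 18 h at 37 °C. MIC taken as the lowest concentration with no visible growth.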

[8] = system: Enterobacter cloacae; assay: Antibacterial activity against multidrug-resistant Enterobacter cloacae 117029 after 18 hrs by microtiter dilution assay; details: Enterobacter cloacae, 117029, 18 h; summary of the method: as §3
[9] = system: Pseudomonas aeruginosa; assay: Synergistic antibacterial activity against Pseudomonas aeruginosa PAO1 after 18 hrs in presence of rifampicin by checkerboard assay; details: PAO1, 18 h; summary of the method: as §4
[10] = system: Acinetobacter baumannii; assay: Synergistic antibacterial activity against multidrug-resistant Acinetobacter baumannii AB027 after 18 hrs in presence of minocycline by checkerboard assay; details: AB027, 18 h; summary of the method: as §1
[11] = system: Klebsiella pneumoniae; assay: Antibacterial activity against Klebsiella pneumoniae ATCC 13883 after 18 hrs by microtiter dilution assay; details: ATCC 13883, 18 h; summary of the method: as §5
[12] = system: Pseudomonas aeruginosa; assay: Potentiation of minocycline-induced antibacterial activity against Pseudomonas aeruginosa PAO200 harboring MexAB-oprM deletion mutant after 18 hrs by checkerboard assay
Summary of the method: (§6)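 Checkerboard in Mueller-Hinton broth: antibiotic serially diluted along one axis and adjuvant along the other (10 × 7 matrix). Inoculum from a 0.5 McFarland saline suspension diluted 1:50 in MHB; 18 h at 37 °C, then plate read. MIC is the lowest concentration with no growth. FIC of each agent is its concentration in a no-growth well divided by its MIC alone; FIC index is the sum of both. FIC index ≤0.5 counts as synergy.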

[13] = system: Pseudomonas aeruginosa; assay: Potentiation of rifampicin-induced antibacterial activity against multidrug/extremely drug-resistant/colistin-susceptible Pseudomonas aeruginosa isolate 100036 at 4 ug/ml after 18 hrs by checkerboard assay; summary of the method: as §6
[14] = system: Pseudomonas aeruginosa; assay: Potentiation of minocycline-induced antibacterial activity against multidrug/extremely drug-resistant/colistin-resistant Pseudomonas aeruginosa isolate 101243 assessed as fold reduction in minocycline MIC at 4 ug/ml after 18 hrs by checkerboard assay relative to control; summary of the method: as §2
[15] = system: Pseudomonas aeruginosa; assay: Potentiation of rifampicin-induced antibacterial activity against Pseudomonas aeruginosa PAO750 harboring RND efflux pump/OpmH deletion mutant after 18 hrs by checkerboard assay; summary of the method: as §6
[16] = system: Pseudomonas aeruginosa; assay: Potentiation of rifampicin-induced antibacterial activity against multidrug/extremely drug-resistant/colistin-resistant Pseudomonas aeruginosa isolate 101243 assessed as fold reduction in rifampicin MIC at 4 ug/ml after 18 hrs by checkerboard assay relative to control; summary of the method: as §2
[17] = system: Acinetobacter baumannii; assay: Potentiation of minocycline-induced antibacterial activity against multidrug-resistant Acinetobacter baumannii AB027 at 4 ug/ml after 18 hrs by checkerboard assay; summary of the method: as §6
[18] = system: Pseudomonas aeruginosa; assay: Potentiation of minocycline-induced antibacterial activity against multidrug/extremely drug-resistant/colistin-susceptible Pseudomonas aeruginosa isolate P264-104354 at 4 ug/ml after 18 hrs by checkerboard assay; summary of the method: as §6
[19] = system: Pseudomonas aeruginosa; assay: Potentiation of meropenem-induced antibacterial activity against Pseudomonas aeruginosa PAO1 at 4 ug/ml after 18 hrs by checkerboard assay; summary of the method: as §6
[20] = system: Pseudomonas aeruginosa; assay: Potentiation of minocycline-induced antibacterial activity against multidrug/extremely drug-resistant/colistin-susceptible Pseudomonas aeruginosa isolate 101885 at 4 ug/ml after 18 hrs by checkerboard assay; summary of the method: as §6
[21] = system: Pseudomonas aeruginosa; assay: Synergistic antibacterial activity against Pseudomonas aeruginosa PAO1 after 18 hrs in presence of gentamicin by checkerboard assay; details: PAO1, 18 h; summary of the method: as §4
[22] = system: Acinetobacter baumannii; assay: Synergistic antibacterial activity against multidrug-resistant Acinetobacter baumannii AB031 after 18 hrs in presence of rifampicin by checkerboard assay; details: AB031, 18 h; summary of the method: as §1
[23] = system: Pseudomonas aeruginosa; assay: Potentiation of erythromycin-induced antibacterial activity against Pseudomonas aeruginosa PAO1 at 4 ug/ml after 18 hrs by checkerboard assay; summary of the method: as §6

Structure (SMILES): Cl.Cl.Cl.Cl.Cl.Cl.Cl.NCCCC[C@H](N)C(=O)N(CCCCCCCCCCCCO[C@@H]1[C@@H](O[C@H]2O[C@H](CO)[C@@H](O)[C@H](N)[C@H]2O)[C@H](N)C[C@H](N)[C@H]1O[C@H]1O[C@H](CN)[C@@H](O)C[C@H]1N)Cc1c2ccccc2c(Cl)c2ccccc12
- fractional inhibitory concentration index (FICI) [1]: 0.75
- fold change (FC) [2]: 64
- MIC [3]: 16 µg/mL
- MIC [4]: 2 µg/mL
- survival at 75 mg/kg [5]: 77%
- Activity [6]: Active
- MIC [7]: 32 µg/mL
- MIC [8]: 256 µg/mL
- MIC [9]: 1 µg/mL
- MIC [10]: 1 µg/mL
- MIC [11]: 128 µg/mL
- fractional inhibitory concentration index (FICI) [12]: 0.531
- fractional inhibitory concentration index (FICI) [13]: 0.079
- fold change (FC) [14]: 4
- fractional inhibitory concentration index (FICI) [15]: 0.156
- fold change (FC) [16]: 32
- fractional inhibitory concentration index (FICI) [17]: 0.258
- fractional inhibitory concentration index (FICI) [18]: 0.079
- fractional inhibitory concentration index (FICI) [19]: 2.031
- fractional inhibitory concentration index (FICI) [20]: 0.156
- MIC [21]: 4 µg/mL
- MIC [22]: 1 µg/mL
- fractional inhibitory concentration index (FICI) [23]: 0.156
